Bioassay records from PubChem.
Compounds with a hit are over-represented: about 1.6% of the library has one in this group of screens.
PKA-R1A activ: PKA-R1A complex activation; PKA-R1A dissociation, Cy5-IP20 fluorescence polarization; scaled: DMSO 0%, 113 µM cGMP 100%; activation, % at 11.4 µM; hit rate 0.083% among 340,000; AID 504707;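 active = percent activation above the mean of all tested compounds plus 3 SD, cut at about 19% in these data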;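 also: higher means more PKAc released from R1A so a rise in polarization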
T cell HTS: modulates CD8 T cell binding to vesicles; 2C CD8+ T cell-vesicle binding, flow cytometry; stronger effect = lower value; response (vesicle binding), % at 7 µM; hit rate 0.068% among 330,000;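 active = response, share of CD8 T cells binding vesicles, and their 90th percentile fluorescence all below set limits, cut at about 80% in these data, passing the limit was not always enough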;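 also: values below 100% mean blocked vesicle binding to the CD8+ T cells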
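System: murine 2C transgenic CD8+ T lymphocytes; also added: QL9-loaded Drosophila micro-vesicles; times: binding 1.5 h at 37 °C; measured by: flow cytometry, PE anti-B7-1 (FL2) versus Alexa647 anti-CD8 (FL8), PFA-fixed; control set: Peptide-free naked vesicles (low) and QL9 vesicles with 0.7% DMSO vehicle (high)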
HKDC1 inhibitor: inhibitors of human hexokinase HKDC1 | Q2TB90 | recombinant HKDC1, G6PDH/diaphorase resazurin coupled fluorescence | inhibition, % at 20 µM | hit rate 0.16% among 340,000 | AID 493160;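 active = inhibition above about 35% when tested at 20 µM, limit read from the data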
Target sequence (Q2TB90 whole entry, looked up): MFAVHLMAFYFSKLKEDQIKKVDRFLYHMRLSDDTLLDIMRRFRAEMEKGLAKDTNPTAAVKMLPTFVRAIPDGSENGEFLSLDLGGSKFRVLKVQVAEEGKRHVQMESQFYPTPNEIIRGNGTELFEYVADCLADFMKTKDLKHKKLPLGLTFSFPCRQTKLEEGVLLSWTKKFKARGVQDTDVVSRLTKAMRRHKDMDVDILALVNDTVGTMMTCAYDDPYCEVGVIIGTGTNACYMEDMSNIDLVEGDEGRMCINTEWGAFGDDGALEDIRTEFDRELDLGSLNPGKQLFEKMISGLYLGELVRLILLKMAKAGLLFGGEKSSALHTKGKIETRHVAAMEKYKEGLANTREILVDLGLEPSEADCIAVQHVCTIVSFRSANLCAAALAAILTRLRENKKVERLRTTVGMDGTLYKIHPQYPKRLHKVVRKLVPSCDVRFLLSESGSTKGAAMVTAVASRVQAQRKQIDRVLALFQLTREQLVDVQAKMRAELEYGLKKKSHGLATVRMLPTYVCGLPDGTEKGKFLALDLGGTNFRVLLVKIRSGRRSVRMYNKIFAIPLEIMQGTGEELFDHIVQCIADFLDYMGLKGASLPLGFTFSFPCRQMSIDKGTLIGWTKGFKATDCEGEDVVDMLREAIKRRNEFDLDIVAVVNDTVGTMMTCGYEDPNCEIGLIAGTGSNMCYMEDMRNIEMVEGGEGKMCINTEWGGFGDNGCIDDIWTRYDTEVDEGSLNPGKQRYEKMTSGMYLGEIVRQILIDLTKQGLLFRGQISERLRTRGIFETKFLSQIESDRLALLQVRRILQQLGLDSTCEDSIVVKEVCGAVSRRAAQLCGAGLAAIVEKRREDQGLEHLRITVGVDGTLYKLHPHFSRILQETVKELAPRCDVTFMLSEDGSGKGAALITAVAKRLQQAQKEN
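Assay system – recombinant HKDC1 (HK5) hexokinase enzyme, produced in-house · Input – HKDC1 at 5 µg/mL · Reagent – glucose plus 1 mM ATP as hexokinase substrates · Timing – 90 min reaction incubation at room temperature, dark · Measured by – G6PDH/diaphorase-coupled fluorescence, 1 mM NADP, 100 µM resazurin, 525/613 nm · Benchmarks – DMSO-enzyme wells negative, buffer-substituted wells positive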
PKA-R2B activ: activates the human PKA-R2B holoenzyme complex; P22694+P31323; PKA-R2B holoenzyme dissociation, Cy5-IP20 fluorescence polarization; R2B truncated from residue 108, S112A mutant; 0% DMSO only, 100% 113 µM cGMP; activation, % at 11.4 µM; AID 504700; hit rate 0.079% among 340,000;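 active = activation above a cutoff set at the mean over all compounds plus 3 SD, cut at about 18% in these data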;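 also: higher means more holoenzyme dissociation and a rise in polarization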
PfGluPho inh: PfG6PD (Plasmodium falciparum) enzyme inhibition. PfGluPho enzyme, NADPH resazurin-diaphorase fluorescence. inhibition, % at 20 µM. hit rate 0.78% among 350,000;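 active = inhibition reaching at least a set limit at 20 µM in the primary screen, cut at about 59% in these data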
ATG4B inh: ATG4B (human) cysteine protease inhibition | AID 504462 | ATG4B cleavage of LC3-PLA2, NBD-HPC fluorescence, 1 h | inhibition, % at 8.33 µM | hit rate 0.51% among 340,000; in the data active = inhibition above about 40%
PfG6PD confirm: confirmation of Plasmodium falciparum G6PD inhibitors | shares compounds with PfGluPho inh | recombinant PfGluPho, NADPH-diaphorase-resazurin fluorescence | inhibition, % at 20 µM | hit rate 34% among 2,400 | AID 504753;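 active = inhibition of at least 50% at 20 µM in any single replicate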
Diaph ctr 10uM: diaphorase inhibition or oxidation at 10 uM NADPH. shares compounds with PfGluPho inh. diaphorase-coupled resazurin reduction, fluorescence, NADPH 10 uM. inhibition, % at 20 µM. hit rate 39% among 820. AID 504862;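 active = average inhibition reaching 50% or more with the compound at 20 µM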;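 also: resorufin red fluorescence formed as diaphorase reduces resazurin using NADPH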
Diaphorase 30uM: counter-screen for P. falciparum G6PD inhibitors: diaphorase inhibitors, oxidizers; shares compounds with PfGluPho inh; Diaphorase/resazurin coupled assay, resorufin fluorescence, 30 uM NADPH; inhibition, % at 20 µM; hit rate 29% among 820;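 active = inhibition averaging 50% or more, tested at 20 µM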
Large screens that a line does not name were inactive (follow-up assays come after a bar, where shown).

CC(Sc1nc(N2CCOCC2)c2c(c1C#N)CC(C)(C)OC2)C(=O)Nc1ccccc1 (stereo not drawn)	PfGluPho inh 60 (no result: T cell HTS) | PfG6PD confirm inactive
CCOC(=O)c1cnc2c(OC)cccc2c1Nc1ccc2c(c1)OCCO2	PfGluPho inh 68 | PfG6PD confirm inactive
Nc1cc(S(=O)(=O)Nc2cc(Cl)ccc2Cl)ccc1N1CCOCC1	PfGluPho inh 61 | PfG6PD confirm inactive
CC(C)n1c2ccccc2c2cc([N+](=O)[O-])ccc21	none
COc1ccccc1NC(=O)Nc1nn(C)c2cccc(N(C)C)c12	PfGluPho inh 64.1 | PfG6PD confirm inactive
c1nc(SSc2ncnc3nc[nH]c23)c2[nH]cnc2n1	PfGluPho inh 118 (no result: T cell HTS) | PfG6PD confirm 108 | Diaph ctr 10uM inactive | Diaphorase 30uM inactive
COc1ccc(Cc2nnc(SCC(=O)Nc3ccccc3C)n(N)c2=O)cc1	none
O=C(Nc1cccc(S(=O)(=O)N2CCOCC2)c1)C1COc2ccccc2O1 (stereo not drawn)	none (no result: T cell HTS)
COc1ccc(CN(C)CC(=O)Nc2ccccc2C(=O)NC2CC2)cc1	none
COc1ccc(/C=C/c2nc3ccccc3n2C)cc1	PfGluPho inh 72.7 | PfG6PD confirm 56.4 | Diaph ctr 10uM inactive | Diaphorase 30uM inactive
O=C(Cn1c(=O)cnc2ccccc21)NC1CCC(O)CC1 (stereo not drawn)	none
CCc1ccc(N2C(=O)CN(Cc3ccccc3)C2=S)cc1	none
S=c1[nH]nc(-c2cccc(Cl)c2)n1/N=C/c1ccc(-c2ccccc2Br)o1	none
COc1cc(-c2c(-c3cc(OC)c(OC)c(OC)c3)noc2C)ccc1F	PfGluPho inh 63.3 (no result: PKA-R1A activ, PKA-R2B activ) | PfG6PD confirm inactive
COC(=O)c1ccc(NS(=O)(=O)c2ccc(-c3cc(C)no3)s2)cc1	none
CCSc1nnc(NC(=O)c2cccnc2)s1	none
O=C(CCl)N(O)c1ccc(C=Cc2ccccc2)cc1	PfGluPho inh 62.1 (no result: T cell HTS) | PfG6PD confirm inactive
Cc1ccc(NC(=O)COCC(=O)Nc2ccc(F)cc2)cc1	none
CCCCCn1c(N2CCC(Cc3ccccc3)CC2)nc2c1c(=O)[nH]c(=O)n2C	PfGluPho inh 65.9 | PfG6PD confirm inactive
CCSc1nnc(NC(=O)c2ccccn2)s1	none
O=C(CNC(=O)C1COc2ccccc2O1)N/N=C\c1ccc(Br)cc1 (stereo not drawn)	none
Nc1cc(N)nc(SCC(=O)NC(=O)NC2CCCC2)n1	none
CCOC(=O)c1c(CSCc2ccccc2)oc2ccc(O)c(CN(C)C)c12	PfGluPho inh 59 | PfG6PD confirm inactive
C[C@]12CC[C@@H]3c4cc(O)c(O)cc4CC[C@H]3[C@@H]1CC[C@@H]2O	PfGluPho inh 97.1 | PfG6PD confirm 86.0 | Diaph ctr 10uM inactive | Diaphorase 30uM inactive
COc1ccc(N2C(=S)N(C(=O)c3ccccc3)C(=Nc3ccccc3)C2=Nc2ccccc2)cc1	PfGluPho inh 64 | PfG6PD confirm inactive
Cc1ccc(C)c(NC(=O)CN(C)C(=O)c2ccc3[nH]c4c(c3c2)CC(C)CC4)c1 (stereo not drawn)	PfGluPho inh 70.5 | PfG6PD confirm inactive
O=C(Nc1ccccn1)c1ccc(Cl)c(S(=O)(=O)N2CCc3ccccc32)c1	none
Cn1cc(S(=O)(=O)Cc2ccc(F)cc2)c2ccccc21	PfGluPho inh 102.6 | PfG6PD confirm 62.3 | Diaph ctr 10uM 68.9 | Diaphorase 30uM 51.1
CC1CCN(CC(=O)Nc2ccccc2C(=O)c2ccccc2)CC1	none
O=C(O)c1sc(C(=O)O)c(-c2ccccc2)c1-c1ccccc1	none (no result: T cell HTS, HKDC1 inhibitor, ATG4B inh)
O=C(Cc1ccc(Br)cc1)N1CCN(C(=O)c2ccco2)CC1	none
O=S(=O)(Nc1cccc2ccccc12)c1ccccc1	none
NC(=O)CC(NC(=O)c1ccccc1)c1ccc(N2CCc3ccccc3C2)c([N+](=O)[O-])c1 (stereo not drawn)	none
COC(=O)C[C@@H]1C[C@H]2c3cc(NC(=O)Nc4ccccc4F)ccc3O[C@H]2[C@H](CO)O1	none (no result: T cell HTS, HKDC1 inhibitor, ATG4B inh)
Cc1ccc(S(=O)(=O)SC/C=C/CSS(=O)(=O)c2ccc(C)cc2)cc1	PfGluPho inh 116 (no result: T cell HTS) | PfG6PD confirm 66 | Diaph ctr 10uM inactive | Diaphorase 30uM inactive
O=C(Nc1nc2ccccc2s1)Nc1ccc(F)cc1F	none
CC1(OC(=O)C2CCCC2)C(=O)C=C2C=C(c3ccsc3)N(Cc3ccc4c(c3)OCO4)C=C2C1=O (stereo not drawn)	PfGluPho inh 61.0 | PfG6PD confirm 52.7 | Diaph ctr 10uM inactive | Diaphorase 30uM inactive
C#CCOCCOCCOCCNc1nc(N2CCN(C(=O)CCCCCCCCCCNC(=O)[C@H](CCCCN)n3cc(CCO)nn3)CC2)nc(N2CCN(C(=O)CCCCCCCCCCNC(=O)[C@H](CCCCN)n3cc(CCO)nn3)CC2)n1	PfGluPho inh 68.4 | PfG6PD confirm inactive
CCSc1nc2cc(S(=O)(=O)N3CCOCC3)ccc2o1	PfGluPho inh 71 | PfG6PD confirm 50 | Diaph ctr 10uM inactive | Diaphorase 30uM inactive
CCCN(C(=O)c1cnccn1)c1c(N)n(Cc2ccccc2)c(=O)[nH]c1=O	none
Cn1c(=O)c2[nH]c(-c3ccccc3)c(O)c2n(C)c1=O	PfGluPho inh 71 | PfG6PD confirm 59 | Diaph ctr 10uM inactive | Diaphorase 30uM inactive
CC(NCCN(C)C)C1CCC2C3CCc4cc(O)ccc4C3CCC12C (stereo not drawn)	none (no result: T cell HTS)
COC(=O)c1ccccc1-c1c2ccc(=N)cc-2oc2cc(N)ccc12	none (no result: ATG4B inh)
Cc1cc(NC(=O)CSCC(=O)Nc2nc3ccccc3s2)no1	none
O=C(COC(=O)[C@@H]1CCCN1C(=O)c1cccs1)Nc1cccc([N+](=O)[O-])c1	none
COc1ccc(Cn2c(/C=C/c3ccccc3)nc3ccccc32)cc1	PfGluPho inh 74.5 | PfG6PD confirm inactive
Cc1c(Cc2ccc3c(c2)OCO3)sc(NC(=O)C2CC2)c1C(N)=O	PfGluPho inh 70 | PfG6PD confirm inactive
CC1CCCC(C)N1C(=O)COC(=O)CSc1ccc([N+](=O)[O-])cc1 (stereo not drawn)	PfGluPho inh 64 (no result: T cell HTS) | PfG6PD confirm inactive
CCn1c(SCc2nc3ccccc3[nH]2)nnc1-c1cccs1	none (no result: T cell HTS)
C=CCn1c2ccccc2c(=O)c2cc(C#Cc3ccccn3)ccc21	PfGluPho inh 80 | PfG6PD confirm inactive
CCOc1cc(NCc2ccccc2)c2ncn(C(C)C)c2c1	PfGluPho inh 65.8 | PfG6PD confirm 48.3 | Diaph ctr 10uM inactive | Diaphorase 30uM inactive
